Each structure is given as a SMILES string.

In test [1] the test system is T1, Receptor-type tyrosine-protein kinase FLT3 (Homo sapiens), P36888 [D835H].
T1 sequence (whole entry): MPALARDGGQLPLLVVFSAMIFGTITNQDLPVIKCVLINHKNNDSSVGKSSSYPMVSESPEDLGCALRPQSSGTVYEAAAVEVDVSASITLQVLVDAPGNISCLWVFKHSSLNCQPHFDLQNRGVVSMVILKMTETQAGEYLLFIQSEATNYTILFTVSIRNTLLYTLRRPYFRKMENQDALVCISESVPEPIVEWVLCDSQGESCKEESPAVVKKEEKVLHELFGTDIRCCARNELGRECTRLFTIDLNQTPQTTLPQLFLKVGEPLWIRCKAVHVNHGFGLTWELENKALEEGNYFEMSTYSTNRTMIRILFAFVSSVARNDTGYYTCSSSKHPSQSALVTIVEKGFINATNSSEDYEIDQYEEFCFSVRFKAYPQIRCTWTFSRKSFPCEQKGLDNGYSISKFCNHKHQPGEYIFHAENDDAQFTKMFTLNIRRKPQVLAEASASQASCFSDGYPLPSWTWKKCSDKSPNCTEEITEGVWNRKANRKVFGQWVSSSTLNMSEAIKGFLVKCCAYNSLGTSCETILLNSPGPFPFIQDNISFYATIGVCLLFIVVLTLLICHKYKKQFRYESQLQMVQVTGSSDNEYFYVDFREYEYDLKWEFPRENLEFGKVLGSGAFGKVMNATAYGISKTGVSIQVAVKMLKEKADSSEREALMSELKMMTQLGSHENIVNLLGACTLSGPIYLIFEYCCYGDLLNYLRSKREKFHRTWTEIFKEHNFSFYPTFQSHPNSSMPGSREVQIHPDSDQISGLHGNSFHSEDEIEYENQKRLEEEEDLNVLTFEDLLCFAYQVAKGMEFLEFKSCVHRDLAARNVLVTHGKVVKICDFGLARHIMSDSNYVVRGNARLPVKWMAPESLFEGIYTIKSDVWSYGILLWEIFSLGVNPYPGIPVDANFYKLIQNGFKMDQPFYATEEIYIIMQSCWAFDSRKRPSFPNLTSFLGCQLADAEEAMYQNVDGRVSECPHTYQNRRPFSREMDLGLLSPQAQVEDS
Put plainly: Inhibition of FLT3 D835H mutant at 1 uM. The gist of the method: (§1)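 Single-concentration screen on the Ambit KINOMEscan platform, run against a panel of 250–400 kinases. Per-kinase inhibition was also summarized as S(90), the fraction of kinases inhibited by more than 90%.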

Test [2] concerns the target T2, Serine/threonine-protein kinase 3 (Homo sapiens) (UniProt Q13188).
T2 sequence (whole entry): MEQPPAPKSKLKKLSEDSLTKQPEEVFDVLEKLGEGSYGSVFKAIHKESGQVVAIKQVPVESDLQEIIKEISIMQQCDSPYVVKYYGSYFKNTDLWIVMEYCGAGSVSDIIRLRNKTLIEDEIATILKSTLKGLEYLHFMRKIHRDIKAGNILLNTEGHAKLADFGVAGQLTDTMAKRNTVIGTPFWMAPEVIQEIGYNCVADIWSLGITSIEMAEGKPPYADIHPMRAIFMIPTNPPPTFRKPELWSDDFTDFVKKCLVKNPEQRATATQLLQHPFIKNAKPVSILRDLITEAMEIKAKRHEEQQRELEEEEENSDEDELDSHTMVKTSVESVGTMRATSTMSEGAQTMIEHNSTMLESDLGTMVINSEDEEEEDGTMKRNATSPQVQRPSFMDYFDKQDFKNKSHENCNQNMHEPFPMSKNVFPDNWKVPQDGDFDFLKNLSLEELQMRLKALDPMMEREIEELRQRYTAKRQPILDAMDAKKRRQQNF
Put plainly: Inhibition of MST2 at 1 uM.

Test [3] has as its target Cyclin-dependent kinase 17 (Homo sapiens) (UniProt Q00537). In words: Inhibition of PCTK2 at 1 uM.
Test [4] addresses T3, Serine/threonine-protein kinase Nek5 (Homo sapiens) (UniProt Q6P3R8).
T3 sequence (whole entry): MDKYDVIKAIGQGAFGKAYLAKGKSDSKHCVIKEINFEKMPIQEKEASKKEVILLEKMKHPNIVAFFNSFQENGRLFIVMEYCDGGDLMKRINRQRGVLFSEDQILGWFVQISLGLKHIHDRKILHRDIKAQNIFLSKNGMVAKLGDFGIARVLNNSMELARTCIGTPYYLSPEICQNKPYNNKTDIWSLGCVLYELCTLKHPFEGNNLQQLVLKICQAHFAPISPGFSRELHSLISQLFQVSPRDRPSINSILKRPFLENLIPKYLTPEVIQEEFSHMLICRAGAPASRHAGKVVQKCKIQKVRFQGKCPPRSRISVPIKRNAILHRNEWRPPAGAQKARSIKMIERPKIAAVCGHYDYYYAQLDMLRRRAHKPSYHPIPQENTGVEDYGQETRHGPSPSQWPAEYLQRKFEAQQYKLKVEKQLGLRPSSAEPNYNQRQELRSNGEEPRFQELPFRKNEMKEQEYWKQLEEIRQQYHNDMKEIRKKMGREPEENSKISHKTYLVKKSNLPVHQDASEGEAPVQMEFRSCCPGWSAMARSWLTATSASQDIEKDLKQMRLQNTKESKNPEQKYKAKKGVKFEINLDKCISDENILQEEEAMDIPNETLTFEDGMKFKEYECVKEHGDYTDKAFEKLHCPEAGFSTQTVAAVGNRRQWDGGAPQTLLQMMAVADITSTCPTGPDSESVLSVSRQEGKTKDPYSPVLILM
In words: Inhibition of NEK5 at 1 uM.

In test [5] the target is Insulin receptor-related protein (Homo sapiens) (UniProt P14616). In words: Inhibition of INSRR at 1 uM. The gist of the method: as §1
Sequence of Insulin receptor-related protein (Homo sapiens) (P14616 27-742 limits assumed): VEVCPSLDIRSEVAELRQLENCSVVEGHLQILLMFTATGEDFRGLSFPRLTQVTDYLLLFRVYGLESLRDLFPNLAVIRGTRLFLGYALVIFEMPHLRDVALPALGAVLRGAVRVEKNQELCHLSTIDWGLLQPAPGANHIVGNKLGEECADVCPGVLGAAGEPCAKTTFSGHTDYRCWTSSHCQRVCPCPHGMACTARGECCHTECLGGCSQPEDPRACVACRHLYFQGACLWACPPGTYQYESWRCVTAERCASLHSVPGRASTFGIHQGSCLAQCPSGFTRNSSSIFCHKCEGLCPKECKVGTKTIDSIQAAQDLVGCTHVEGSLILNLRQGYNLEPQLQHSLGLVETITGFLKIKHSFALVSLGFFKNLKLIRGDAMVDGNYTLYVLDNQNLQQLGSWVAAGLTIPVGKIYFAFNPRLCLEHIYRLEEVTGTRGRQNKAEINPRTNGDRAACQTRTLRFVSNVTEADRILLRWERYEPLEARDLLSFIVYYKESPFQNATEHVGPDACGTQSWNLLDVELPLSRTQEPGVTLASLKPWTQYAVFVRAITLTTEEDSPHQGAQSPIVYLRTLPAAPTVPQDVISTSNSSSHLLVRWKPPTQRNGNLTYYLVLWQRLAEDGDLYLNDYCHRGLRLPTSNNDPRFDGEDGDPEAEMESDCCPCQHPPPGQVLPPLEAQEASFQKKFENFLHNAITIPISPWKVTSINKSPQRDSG
Sequence of Insulin receptor-related protein (Homo sapiens) (P14616 747-1297 limits assumed): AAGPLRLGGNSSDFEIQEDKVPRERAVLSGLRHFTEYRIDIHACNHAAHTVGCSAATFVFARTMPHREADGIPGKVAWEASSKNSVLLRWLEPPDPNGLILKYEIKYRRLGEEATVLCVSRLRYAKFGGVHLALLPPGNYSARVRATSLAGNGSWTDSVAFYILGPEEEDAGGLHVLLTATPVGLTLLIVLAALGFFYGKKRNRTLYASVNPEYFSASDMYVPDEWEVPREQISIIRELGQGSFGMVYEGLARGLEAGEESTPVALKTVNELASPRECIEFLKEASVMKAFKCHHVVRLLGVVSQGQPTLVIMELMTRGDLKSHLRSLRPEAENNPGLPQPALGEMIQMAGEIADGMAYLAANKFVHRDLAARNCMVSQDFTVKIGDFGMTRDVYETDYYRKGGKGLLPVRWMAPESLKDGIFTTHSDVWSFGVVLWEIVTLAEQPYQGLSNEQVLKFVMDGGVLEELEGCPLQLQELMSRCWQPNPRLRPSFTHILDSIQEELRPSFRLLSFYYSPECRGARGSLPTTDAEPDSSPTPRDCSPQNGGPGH

Sequence of Cyclin-dependent kinase 17 (Homo sapiens) (Q00537 whole entry, looked up): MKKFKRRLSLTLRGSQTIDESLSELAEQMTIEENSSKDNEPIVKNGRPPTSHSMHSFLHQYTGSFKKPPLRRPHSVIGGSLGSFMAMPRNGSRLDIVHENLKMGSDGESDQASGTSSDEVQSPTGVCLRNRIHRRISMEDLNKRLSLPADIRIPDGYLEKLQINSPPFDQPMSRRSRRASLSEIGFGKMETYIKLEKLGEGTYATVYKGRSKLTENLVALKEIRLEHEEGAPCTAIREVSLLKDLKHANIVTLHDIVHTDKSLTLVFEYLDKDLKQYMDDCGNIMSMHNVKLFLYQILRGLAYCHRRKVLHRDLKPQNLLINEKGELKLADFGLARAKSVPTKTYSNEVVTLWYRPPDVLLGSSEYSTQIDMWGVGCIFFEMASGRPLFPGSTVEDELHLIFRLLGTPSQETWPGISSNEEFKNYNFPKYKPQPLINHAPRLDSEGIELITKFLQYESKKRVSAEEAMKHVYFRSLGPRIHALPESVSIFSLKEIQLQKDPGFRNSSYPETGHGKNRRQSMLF

With `FC(F)(F)c1ccc(Cl)cc1CN1CCNc2ncc(-c3ccnc(N4CCNCC4)c3)cc21`, the inhibition in test [1] is 93%; in test [2], 97%; in test [3], below 50%; in test [4], below 50%; in test [5], below 50%.

For the compound `CN1CCN(c2ccc(-c3cnc4c(c3)N(Cc3cc(Cl)ccc3Cl)CCN4)cn2)CC1`, the inhibition in test [1] was 80%; in test [2] it was below 50%; in test [3], below 50%; in test [4], below 50%; in test [5], below 50%.

For the compound `COC1CCN(C(=O)c2ccc(-c3cnc4c(c3)N(Cc3cc(Cl)ccc3C(F)(F)F)CCN4)cc2)CC1`, the values for the inhibition in test [1] and in test [5] were 77.2% and below 50%, respectively.

Take `O=C(c1ccc(-c2cnc3c(c2)N(Cc2cc(Cl)ccc2C(F)(F)F)CCN3)cc1)N1CCCCC1`: the inhibition in test [1] and in test [5] was below 50% throughout.

Turning to `O=C(O)c1ccc(-c2cnc3c(c2)N(Cc2cc(Cl)ccc2C(F)(F)F)CCN3)cc1`, the inhibition in test [1] and in test [5] was below 50% throughout.

`CN1CCN(c2ccc(-c3cnc4c(c3)N(Cc3cc(F)ccc3F)CCN4)cn2)CC1`: the inhibition in test [1] is 72.5%; in test [2], below 50%; in test [3], below 50%; in test [4], below 50%; in test [5], below 50%.

Consider `O=C(c1ccc(-c2cnc3c(c2)N(Cc2cc(Cl)ccc2C(F)(F)F)CCN3)cc1)N1CCC(N2CCCC2)CC1`, for which the inhibition in test [1] is 90.1%; in test [5] it was below 50%.

For `CN1CCN(c2ccc(-c3cnc4c(c3)N(Cc3c(F)ccc(F)c3Cl)CCN4)cn2)CC1`, the inhibition in test [1] is 73%; in test [2], below 50%; in test [3] it was below 50%; in test [4] it was below 50%; in test [5], below 50%.

Turning to `CC(=O)N1CCN(c2cc(-c3cnc4c(c3)N(Cc3cc(Cl)ccc3C(F)(F)F)CCN4)ccn2)CC1`, the inhibition in test [1] is 81%; in test [2], 88%; in test [3] it was below 50%; in test [4], below 50%; in test [5] it was below 50%.

On to `CN1CCN(c2ccc(-c3cnc4c(c3)N(Cc3cc(Cl)ccc3C(F)(F)F)CCN4)cn2)CC1`, for which the inhibition in test [1] is 82%; in test [2], below 50%; in test [3], below 50%; in test [4], below 50%; in test [5] it was below 50%.
